Measured values taken from ChEMBL document CHEMBL5325511, “Discovery of N-(4-(Aminomethyl)phenyl)-5-methylpyrimidin-2-amine Derivatives as Potent and Selective JAK2 Inhibitors” (ACS Med Chem Lett, 2023).

Experiments:
[1] = target: Tyrosine-protein kinase JAK2 (Homo sapiens, UniProt O60674, V617F); assay: Inhibition of JAK2 V617F mutant in human SET2 cells; assay type: cell-based
Summary of the method: (§1)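 Cell proliferation assay. IC50 is the concentration that inhibits proliferation by 50%, taken from dose–response curves. Mean ± SEM of at least three independent experiments.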

[2] = target: Tyrosine-protein kinase JAK2 (Mus musculus, UniProt Q62120, V617F); assay: Inhibition of JAK2 V617F mutant in mouse BaF3 cells; assay type: cell-based; summary of the method: as §1
[3] = target: T1, Receptor-type tyrosine-protein kinase FLT3 (Homo sapiens, UniProt P36888); assay: Inhibition of FLT3 in human MOLM-13 cells; assay type: cell-based; summary of the method: as §1
T1 sequence (P36888 whole entry): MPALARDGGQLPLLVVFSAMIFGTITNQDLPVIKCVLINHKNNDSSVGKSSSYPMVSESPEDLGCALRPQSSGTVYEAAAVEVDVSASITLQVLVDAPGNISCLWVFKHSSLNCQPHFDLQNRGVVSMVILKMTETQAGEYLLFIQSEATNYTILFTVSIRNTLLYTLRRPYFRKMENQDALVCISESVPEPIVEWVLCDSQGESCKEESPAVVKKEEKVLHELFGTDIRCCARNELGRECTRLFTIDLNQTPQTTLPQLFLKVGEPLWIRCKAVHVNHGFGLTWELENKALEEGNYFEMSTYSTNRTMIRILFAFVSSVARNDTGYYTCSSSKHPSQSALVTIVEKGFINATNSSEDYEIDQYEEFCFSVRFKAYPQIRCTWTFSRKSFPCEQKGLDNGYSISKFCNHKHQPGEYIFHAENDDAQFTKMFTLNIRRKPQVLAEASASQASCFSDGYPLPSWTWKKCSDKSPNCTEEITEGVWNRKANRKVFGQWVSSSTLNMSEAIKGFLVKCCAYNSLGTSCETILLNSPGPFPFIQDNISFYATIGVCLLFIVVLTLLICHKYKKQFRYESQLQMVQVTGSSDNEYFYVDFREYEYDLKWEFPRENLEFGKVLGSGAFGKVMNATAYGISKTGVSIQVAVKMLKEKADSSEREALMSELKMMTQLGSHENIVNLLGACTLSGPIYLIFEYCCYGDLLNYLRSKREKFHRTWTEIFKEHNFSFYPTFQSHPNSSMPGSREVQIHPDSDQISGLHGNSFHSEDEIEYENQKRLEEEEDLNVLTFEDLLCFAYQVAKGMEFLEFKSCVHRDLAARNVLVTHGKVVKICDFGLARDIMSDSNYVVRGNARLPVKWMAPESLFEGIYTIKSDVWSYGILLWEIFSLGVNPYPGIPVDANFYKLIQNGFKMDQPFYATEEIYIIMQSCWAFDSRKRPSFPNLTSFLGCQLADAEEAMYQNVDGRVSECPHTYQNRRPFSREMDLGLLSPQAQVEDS

[4] = Metabolic stability in human liver microsomes assessed as half life; assay type: ADME, Microsome
[5] = target: Tyrosine-protein kinase JAK1 (Homo sapiens, UniProt P23458); assay: Inhibition of JAK1 (unknown origin) in presence of Mg/ATP mixture by [gamma p33]-ATP based radiometric assay
Summary of the method: (§2)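 IC50 values determined by Eurofins Discovery.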

[6] = target: T2, Tyrosine-protein kinase JAK2 (Homo sapiens, UniProt O60674); assay: Inhibition of JAK2 (unknown origin) in presence of Mg/ATP mixture by [gamma p33]-ATP based radiometric assay; summary of the method: as §2
[7] = target: T3, Tyrosine-protein kinase JAK3 (Homo sapiens, UniProt P52333); assay: Inhibition of JAK3 (unknown origin) in presence of Mg/ATP mixture by [gamma p33]-ATP based radiometric assay
T3 sequence (P52333 whole entry): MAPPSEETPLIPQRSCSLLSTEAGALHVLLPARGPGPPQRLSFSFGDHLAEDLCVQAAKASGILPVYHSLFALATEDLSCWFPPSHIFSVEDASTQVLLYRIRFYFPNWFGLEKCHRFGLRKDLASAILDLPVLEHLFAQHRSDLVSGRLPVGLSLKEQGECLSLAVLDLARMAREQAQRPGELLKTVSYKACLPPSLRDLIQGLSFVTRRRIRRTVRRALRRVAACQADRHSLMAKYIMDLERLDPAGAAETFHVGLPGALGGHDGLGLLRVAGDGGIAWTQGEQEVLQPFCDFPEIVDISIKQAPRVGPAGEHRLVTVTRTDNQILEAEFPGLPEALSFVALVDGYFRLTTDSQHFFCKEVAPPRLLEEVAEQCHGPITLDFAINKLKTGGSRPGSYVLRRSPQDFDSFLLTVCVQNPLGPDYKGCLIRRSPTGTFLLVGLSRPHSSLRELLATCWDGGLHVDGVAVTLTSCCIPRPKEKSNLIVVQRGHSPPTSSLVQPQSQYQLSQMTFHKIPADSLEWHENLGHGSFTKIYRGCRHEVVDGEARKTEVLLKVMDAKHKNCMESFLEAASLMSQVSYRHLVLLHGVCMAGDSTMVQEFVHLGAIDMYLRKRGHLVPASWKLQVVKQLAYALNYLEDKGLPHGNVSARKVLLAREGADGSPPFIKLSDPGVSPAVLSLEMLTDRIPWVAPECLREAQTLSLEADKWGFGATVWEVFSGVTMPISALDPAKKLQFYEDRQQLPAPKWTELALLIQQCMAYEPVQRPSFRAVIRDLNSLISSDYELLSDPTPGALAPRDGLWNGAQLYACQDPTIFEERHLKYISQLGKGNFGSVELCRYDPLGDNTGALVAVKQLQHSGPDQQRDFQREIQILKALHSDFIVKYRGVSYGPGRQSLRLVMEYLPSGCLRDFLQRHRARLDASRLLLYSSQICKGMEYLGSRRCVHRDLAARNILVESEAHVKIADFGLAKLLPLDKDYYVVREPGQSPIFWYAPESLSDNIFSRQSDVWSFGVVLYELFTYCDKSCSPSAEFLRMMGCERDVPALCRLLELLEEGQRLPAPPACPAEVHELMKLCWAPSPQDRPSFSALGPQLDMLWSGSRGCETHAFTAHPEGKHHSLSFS

[8] = target: Non-receptor tyrosine-protein kinase TYK2 (Homo sapiens, UniProt P29597); assay: Inhibition of TYK2 (unknown origin) in presence of Mg/ATP mixture by [gamma p33]-ATP based radiometric assay
[9] = target: T1, Receptor-type tyrosine-protein kinase FLT3; assay: Inhibition of FLT3 (unknown origin) in presence of Mg/ATP mixture by [gamma p33]-ATP based radiometric assay; summary of the method: as §2
[10] = Cmax in Sprague-Dawley rat at 5 mg/kg, po measured upto 24 hrs by LC-MS/MS analysis; assay type: ADME, organism-based; set-up: dose 5 mg/kg, time < 24 hrs, route po; details: in vivo, 24 h
Summary of the method: (§3)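 Sprague–Dawley rats, n = 5, dosed at 5 mg/kg as a solution in 2% ethanol and 1% Tween 80, pH 5.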

[11] = Tmax in Sprague-Dawley rat at 5 mg/kg, po measured upto 24 hrs by LC-MS/MS analysis; assay type: ADME, organism-based; details: in vivo, po, 5 mg/kg, 24 h
Summary of the method: (§4)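 Sprague–Dawley rats, n = 5 per group, dosed at 5 mg/kg as a solution in 2% ethanol and 1% Tween 80, pH 5.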

[12] = Half life in Sprague-Dawley rat at 5 mg/kg, po measured upto 24 hrs by LC-MS/MS analysis; assay type: ADME, organism-based; details: in vivo, po, 5 mg/kg, 24 h; summary of the method: as §3
[13] = Clearance in Sprague-Dawley rat at 5 mg/kg, po measured upto 24 hrs by LC-MS/MS analysis; assay type: ADME, organism-based; details: in vivo; summary of the method: as §3
[14] = AUC(0 to t) in Sprague-Dawley rat at 5 mg/kg, po measured upto 24 hrs by LC-MS/MS analysis; assay type: ADME, organism-based; set-up: time < 24 hrs, dose 5 mg/kg, route po; details: in vivo; summary of the method: as §3
[15] = Oral bioavailability in Sprague-Dawley rat at 5 mg/kg measured upto 24 hrs by LC-MS/MS analysis; assay type: ADME, organism-based; details: in vivo; summary of the method: as §4
[16] = Selectivity ratio of IC50 for JAK3 (unknown origin) to IC50 for JAK2 (unknown origin)
[17] = Selectivity ratio of IC50 for TYK2 (unknown origin) to IC50 for JAK2 (unknown origin)
[18] = Selectivity ratio of IC50 for FLT3 (unknown origin) to IC50 for JAK2 (unknown origin)
[19] = target: T2, Tyrosine-protein kinase JAK2; assay: Inhibition of human JAK2 JH1 expressed in baculovirus infected Sf9 cells assessed as residual activity at 100 nM relative to control

T2 sequence (O60674 whole entry): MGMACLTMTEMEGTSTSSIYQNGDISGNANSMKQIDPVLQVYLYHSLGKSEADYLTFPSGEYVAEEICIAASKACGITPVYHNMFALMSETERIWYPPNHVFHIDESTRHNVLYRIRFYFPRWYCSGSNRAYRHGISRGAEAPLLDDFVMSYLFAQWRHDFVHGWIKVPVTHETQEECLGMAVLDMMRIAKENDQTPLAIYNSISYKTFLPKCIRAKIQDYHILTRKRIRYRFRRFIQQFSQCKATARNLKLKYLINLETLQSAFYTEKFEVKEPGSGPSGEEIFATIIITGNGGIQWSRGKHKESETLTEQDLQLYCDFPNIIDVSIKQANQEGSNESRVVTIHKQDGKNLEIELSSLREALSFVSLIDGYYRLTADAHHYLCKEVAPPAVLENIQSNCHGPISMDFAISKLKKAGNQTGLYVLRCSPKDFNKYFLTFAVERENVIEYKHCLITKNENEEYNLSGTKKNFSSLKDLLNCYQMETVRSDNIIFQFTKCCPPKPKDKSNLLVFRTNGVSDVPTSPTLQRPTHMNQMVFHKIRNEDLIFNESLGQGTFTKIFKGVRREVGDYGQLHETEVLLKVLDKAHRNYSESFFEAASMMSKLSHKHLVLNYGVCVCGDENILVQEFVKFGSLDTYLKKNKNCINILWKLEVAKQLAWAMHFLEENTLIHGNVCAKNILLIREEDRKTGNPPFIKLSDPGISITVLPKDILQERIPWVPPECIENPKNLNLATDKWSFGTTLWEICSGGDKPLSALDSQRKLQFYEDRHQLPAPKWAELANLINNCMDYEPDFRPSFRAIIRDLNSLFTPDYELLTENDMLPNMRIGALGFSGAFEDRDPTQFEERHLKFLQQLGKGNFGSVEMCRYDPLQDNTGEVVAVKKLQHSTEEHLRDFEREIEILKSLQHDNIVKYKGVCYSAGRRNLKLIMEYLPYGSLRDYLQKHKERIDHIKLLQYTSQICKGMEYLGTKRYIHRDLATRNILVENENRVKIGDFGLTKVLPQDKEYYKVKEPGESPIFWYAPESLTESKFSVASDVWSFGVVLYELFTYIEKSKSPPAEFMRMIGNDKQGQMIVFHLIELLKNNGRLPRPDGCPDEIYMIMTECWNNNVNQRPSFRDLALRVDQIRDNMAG
Sequence of Tyrosine-protein kinase JAK1 (P23458 whole entry): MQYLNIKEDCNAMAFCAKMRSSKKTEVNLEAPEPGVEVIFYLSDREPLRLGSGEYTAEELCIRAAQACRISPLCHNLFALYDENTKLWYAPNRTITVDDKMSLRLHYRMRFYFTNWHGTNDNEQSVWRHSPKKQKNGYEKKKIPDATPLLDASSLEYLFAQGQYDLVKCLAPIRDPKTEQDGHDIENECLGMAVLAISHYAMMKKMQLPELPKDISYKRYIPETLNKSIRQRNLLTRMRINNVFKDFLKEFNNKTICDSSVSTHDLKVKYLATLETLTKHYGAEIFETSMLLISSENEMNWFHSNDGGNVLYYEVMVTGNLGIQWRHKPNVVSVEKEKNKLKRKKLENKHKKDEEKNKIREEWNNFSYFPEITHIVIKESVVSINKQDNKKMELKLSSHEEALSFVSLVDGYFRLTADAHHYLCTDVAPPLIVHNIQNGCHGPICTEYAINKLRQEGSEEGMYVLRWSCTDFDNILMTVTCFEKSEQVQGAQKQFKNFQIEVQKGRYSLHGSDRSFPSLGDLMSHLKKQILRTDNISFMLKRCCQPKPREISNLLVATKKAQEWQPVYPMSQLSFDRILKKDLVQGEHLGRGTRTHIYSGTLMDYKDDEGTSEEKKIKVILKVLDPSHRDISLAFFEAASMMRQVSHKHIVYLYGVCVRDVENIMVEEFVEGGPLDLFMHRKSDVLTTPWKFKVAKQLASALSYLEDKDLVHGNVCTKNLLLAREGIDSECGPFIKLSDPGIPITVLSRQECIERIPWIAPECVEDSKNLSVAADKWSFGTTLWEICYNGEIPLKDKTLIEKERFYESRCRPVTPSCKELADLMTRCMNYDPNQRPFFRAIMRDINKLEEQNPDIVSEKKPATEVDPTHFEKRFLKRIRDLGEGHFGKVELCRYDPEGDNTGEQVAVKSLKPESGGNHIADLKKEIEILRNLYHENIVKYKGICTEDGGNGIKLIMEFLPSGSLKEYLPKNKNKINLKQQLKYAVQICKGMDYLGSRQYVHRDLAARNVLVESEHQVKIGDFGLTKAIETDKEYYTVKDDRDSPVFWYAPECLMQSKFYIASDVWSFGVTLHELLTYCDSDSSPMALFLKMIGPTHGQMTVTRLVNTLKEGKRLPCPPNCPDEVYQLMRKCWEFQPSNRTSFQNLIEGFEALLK
Sequence of Non-receptor tyrosine-protein kinase TYK2 (P29597 whole entry): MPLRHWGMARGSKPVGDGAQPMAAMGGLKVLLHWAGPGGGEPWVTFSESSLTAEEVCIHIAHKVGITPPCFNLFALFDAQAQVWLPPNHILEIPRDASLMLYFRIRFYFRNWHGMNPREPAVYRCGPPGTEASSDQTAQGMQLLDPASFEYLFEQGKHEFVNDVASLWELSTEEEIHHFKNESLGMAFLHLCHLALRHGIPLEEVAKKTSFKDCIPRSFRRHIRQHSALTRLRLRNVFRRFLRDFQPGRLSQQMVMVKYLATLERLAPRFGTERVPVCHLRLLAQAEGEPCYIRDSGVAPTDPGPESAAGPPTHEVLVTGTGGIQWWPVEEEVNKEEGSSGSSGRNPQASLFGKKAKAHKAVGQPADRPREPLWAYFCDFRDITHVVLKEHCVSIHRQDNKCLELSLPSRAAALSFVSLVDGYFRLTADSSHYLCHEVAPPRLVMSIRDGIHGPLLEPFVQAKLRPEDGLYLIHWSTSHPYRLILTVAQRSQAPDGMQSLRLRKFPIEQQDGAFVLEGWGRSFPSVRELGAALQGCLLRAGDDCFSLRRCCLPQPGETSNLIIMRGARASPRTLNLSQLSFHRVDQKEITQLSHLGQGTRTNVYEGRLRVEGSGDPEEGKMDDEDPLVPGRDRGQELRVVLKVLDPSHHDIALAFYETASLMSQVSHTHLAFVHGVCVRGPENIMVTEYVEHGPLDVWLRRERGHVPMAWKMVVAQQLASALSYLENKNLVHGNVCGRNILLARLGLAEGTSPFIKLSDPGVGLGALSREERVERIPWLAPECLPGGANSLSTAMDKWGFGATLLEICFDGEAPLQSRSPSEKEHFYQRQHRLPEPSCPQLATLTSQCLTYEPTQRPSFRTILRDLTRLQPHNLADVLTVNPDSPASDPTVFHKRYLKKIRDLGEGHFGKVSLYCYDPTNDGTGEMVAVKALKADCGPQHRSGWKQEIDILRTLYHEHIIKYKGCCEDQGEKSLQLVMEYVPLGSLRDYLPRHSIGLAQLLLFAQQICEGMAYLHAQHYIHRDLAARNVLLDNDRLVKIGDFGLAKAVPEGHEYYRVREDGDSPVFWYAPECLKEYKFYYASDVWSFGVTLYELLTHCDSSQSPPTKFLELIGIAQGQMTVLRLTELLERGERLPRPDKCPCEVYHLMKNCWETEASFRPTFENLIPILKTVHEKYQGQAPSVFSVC
Sequence of Tyrosine-protein kinase JAK2 (Mus musculus, UniProt Q62120, V617F) (Q62120 as listed by the source V617F): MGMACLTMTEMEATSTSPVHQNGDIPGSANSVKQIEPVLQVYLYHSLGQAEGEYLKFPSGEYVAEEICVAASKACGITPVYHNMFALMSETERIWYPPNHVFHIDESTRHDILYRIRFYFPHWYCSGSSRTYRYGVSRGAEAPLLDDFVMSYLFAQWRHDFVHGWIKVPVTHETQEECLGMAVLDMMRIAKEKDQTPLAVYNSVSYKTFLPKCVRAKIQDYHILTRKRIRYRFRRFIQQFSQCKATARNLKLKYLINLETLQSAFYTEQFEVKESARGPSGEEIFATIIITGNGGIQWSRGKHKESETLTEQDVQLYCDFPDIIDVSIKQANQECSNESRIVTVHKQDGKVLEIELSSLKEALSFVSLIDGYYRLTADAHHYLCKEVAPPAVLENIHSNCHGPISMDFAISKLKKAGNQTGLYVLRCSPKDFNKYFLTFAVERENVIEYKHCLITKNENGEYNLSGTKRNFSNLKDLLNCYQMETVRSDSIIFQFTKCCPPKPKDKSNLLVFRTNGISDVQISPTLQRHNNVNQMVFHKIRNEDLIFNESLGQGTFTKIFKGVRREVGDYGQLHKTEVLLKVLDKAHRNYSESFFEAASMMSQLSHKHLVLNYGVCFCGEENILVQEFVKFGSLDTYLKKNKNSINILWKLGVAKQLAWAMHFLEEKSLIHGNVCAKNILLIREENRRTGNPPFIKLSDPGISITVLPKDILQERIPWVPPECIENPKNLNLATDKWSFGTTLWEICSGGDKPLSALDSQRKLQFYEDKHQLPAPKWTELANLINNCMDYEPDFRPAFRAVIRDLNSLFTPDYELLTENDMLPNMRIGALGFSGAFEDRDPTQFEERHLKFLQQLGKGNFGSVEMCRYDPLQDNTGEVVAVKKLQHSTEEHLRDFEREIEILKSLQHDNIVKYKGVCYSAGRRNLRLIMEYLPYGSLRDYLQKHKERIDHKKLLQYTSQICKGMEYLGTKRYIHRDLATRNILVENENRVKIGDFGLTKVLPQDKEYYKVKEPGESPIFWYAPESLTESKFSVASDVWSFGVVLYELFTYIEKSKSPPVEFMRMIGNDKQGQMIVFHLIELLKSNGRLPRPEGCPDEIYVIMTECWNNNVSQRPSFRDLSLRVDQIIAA
Sequence of Tyrosine-protein kinase JAK2 (Homo sapiens, UniProt O60674, V617F) (O60674 whole entry V617F): as the sequence (O60674 whole entry) above, with V617F counted along it

IC50 [1]: 109 nM
IC50 [2]: 53.3 nM
IC50 [3]: 1250 nM
half-life [4]: > 2 h
IC50 [5]: 178 nM
IC50 [6]: 5 nM
IC50 [7]: 265 nM
IC50 [8]: 204 nM
IC50 [9]: 297 nM
Cmax [10]: 89.3 ng/mL
Tmax [11]: 1.6 h
t1/2 [12]: 3.5 h
CL [13]: 355 mL/min/kg
AUCt [14]: 2011.6 ng·h/mL
bioavailability [15]: 40.5%
Ratio IC50 [16]: 53
Ratio IC50 [17]: 40.8
Ratio IC50 [18]: 59.4
Activity [19]: 1%
Compound: Cc1cnc(Nc2ccc(CNS(=O)(=O)C3CC3)cc2)nc1-c1cnn(C(C)C)c1
